{"data": "Assay results from different studies", "PIP4K2C": "Phosphatidylinositol 5-phosphate 4-kinase type-2 gamma (PIP4K2C, Homo sapiens, UniProt Q8TBX8)"}
{"SMILES": "CC(C)C[C@H](NC(=O)[C@H](Cc1ccccc1)NC(=O)[C@H](Cc1ccc(O)cc1)NC(=O)CNC(=O)[C@H](CCCNC(=N)N)NC(=O)[C@H](CO)NC(=O)[C@H](CCC(N)=O)NC(=O)[C@H](CO)NC(=O)[C@H](C)NC(=O)[C@H](Cc1ccccc1)NC(=O)[C@@H]1CCCN1C(=O)[C@H](CO)NC(=O)[C@H](CCC(N)=O)NC(=O)[C@H](Cc1ccccc1)NC(=O)[C@H](CCC(=O)O)NC(=O)[C@H](CCC(=O)O)NC(=O)[C@H](CC(=O)O)NC(=O)[C@@H](NC(=O)[C@H](CCCNC(=N)N)NC(=O)[C@@H](N)Cc1ccccc1)C(C)C)C(=O)N[C@@H](Cc1ccccc1)C(=O)N[C@@H](CCCNC(=N)N)C(=O)N1CCC[C@H]1C(=O)N[C@@H](CCCNC(=N)N)C(=O)N[C@@H](CC(N)=O)C(N)=O", "target": "Neuromedin-U receptor 1 (NMUR1, Homo sapiens, UniProt Q9HB89)", "assay": "inositol phosphate, agonist", "quantity": "EC50", "result": "0.123 nM"}
{"SMILES": "COc1ccc2c(Oc3ccc4c(C(=O)Nc5ccccc5N)cccc4c3)ccnc2c1", "target": "Mitogen-activated protein kinase 9 (MAPK9, Homo sapiens, UniProt P45984)", "assay": "enzyme activity, inhibitor", "quantity": "IC50", "result": "> 500 nM"}
{"SMILES": "Cc1cc2nc3c(=O)[nH]c(=O)nc-3n(C[C@H](O)[C@H](O)[C@H](O)COP(=O)(O)OP(=O)(O)OC[C@H]3O[C@@H](n4cnc5c(N)ncnc54)[C@H](O)[C@@H]3O)c2cc1C", "target": "Alpha-crystallin B chain (CRYAB, Homo sapiens, UniProt P02511)", "assay": "binding", "conditions": "lysate", "quantity": "Kd", "result": "152 nM"}
{"SMILES": "C[C@@]12CCC(=O)N1c1cc(Nc3ncc(Cl)c(-c4cccc(-c5ccccc5)c4)n3)cnc1OC2", "target": "PIP4K2C", "assay": "binding", "quantity": "Kd", "result": "0.45 nM"}
{"SMILES": "CC1(C)[C@@H](O)CC[C@]2(C)[C@H]3C(=O)C=C4[C@@H]5C[C@@](C)(C(=O)O)CC[C@]5(C)CC[C@@]4(C)[C@]3(C)CC[C@@H]12", "target": "Peroxiredoxin-2 (PRDX2, Homo sapiens, UniProt P32119)", "assay": "binding, SPR", "quantity": "Kd", "result": "30000 nM"}
{"SMILES": "CC(=O)CC(c1ccccc1)c1c(O)c2ccccc2oc1=O (stereo not drawn)", "target": "Vitamin K epoxide reductase complex subunit 1-like protein 1 (Homo sapiens, UniProt Q8N0U8)", "assay": "enzyme activity, inhibitor, fluorescence", "quantity": "Ki", "result": "95 nM"}
{"SMILES": "C[S+](CC[C@H](N)C(=O)O)C[C@H]1O[C@@H](n2cnc3c(N)ncnc32)[C@H](O)[C@@H]1O (stereo partly drawn)", "target": "tRNA (guanine-N(1)-)-methyltransferase (trmD, Escherichia coli, UniProt P0A873)", "assay": "binding, fluorescence", "quantity": "Kd", "result": "1400 nM"}
{"SMILES": "Nc1ccn([C@@H]2O[C@H](COP(=O)(O)OP(=O)(O)OP(=O)(O)O)[C@@H](O)[C@H]2O)c(=O)n1", "target": "virB (Shigella flexneri, UniProt P0A247)", "assay": "binding, ITC", "quantity": "Kd", "result": "9300 nM"}
{"SMILES": "Cc1cnc(-c2ccc(-c3ccc(NC(=O)Nc4c(F)cc(F)cc4F)cc3F)c3c2C(=O)NC3)[nH]1", "target": "Tyrosine-protein kinase Lck (LCK, Homo sapiens, UniProt P06239)", "assay": "binding, competition with immobilised ligand", "quantity": "Kd", "result": "11 nM"}
{"SMILES": "Nc1ncc2c(n1)-c1c([nH]c3ccc(C#CC4CC4)cc13)CCCC2", "target": "PIP4K2C", "assay": "binding, competition with immobilised ligand", "quantity": "Kd", "result": "6400 nM"}
{"SMILES": "ON=Cc1ccc(-c2ccc(O)c(F)c2)c(Cl)c1O", "target": "Estrogen receptor beta (ESR2, Homo sapiens, UniProt Q92731)", "assay": "reporter gene, agonist, luciferase", "quantity": "EC50", "result": "72 nM"}
{"SMILES": "CC(=O)Nc1cc(Oc2ccc3c(c2)CCN3C(=O)Nc2ccc(CN3CCN(C)CC3)c(C(F)(F)F)c2)ncn1", "target": "Tyrosine-protein kinase JAK2 (JAK2, Homo sapiens, UniProt O60674)", "assay": "enzyme activity, inhibitor, ELISA", "quantity": "Ki", "result": "22000 nM"}
